Results published in ChEMBL document CHEMBL4340551, “Design, synthesis and preliminary bioactivity studies of indomethacin derivatives as Bcl-2/Mcl-1 dual inhibitors” (Bioorg Med Chem, 2019).
pIC50, pKi: −log10 of the molar value.

Tests used:
K562 = assay: Antiproliferative activity against human K562 cells assessed as reduction in cell growth incubated for 48 hrs by MTT assay; type: functional, cell-based; details: K562, 48 h
Procedure, shortened: (§1)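 PC-3, Jurkat and K562 cells grown in RPMI 1640 with 10% FBS at 37°C, 5% CO2. Cells seeded at 2000-4000 per well and left 8 h before compound addition at a range of concentrations. Exposure 48 h, then 0.5% MTT solution for 4 h. Formazan dissolved in DMSO and absorbance read at 570 nm. IC50 derived from concentrations and inhibitory ratios.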

PC-3 = assay: Antiproliferative activity against human PC3 cells assessed as reduction in cell growth incubated for 48 hrs by MTT assay; type: functional, cell-based; details: PC-3, 48 h; procedure, shortened: as §1
[1] = biological target: T1, Apoptosis regulator Bcl-2 (Homo sapiens, UniProt P10415); assay: Inhibition of 5-FAM-tagged Bid-BH3 peptide binding to Bcl2 (unknown origin) by fluorescence polarization assay; details: for pKi: read-out: Ki
Bcl-2-like protein 1 = Bcl-2-like protein 1 (Homo sapiens, UniProt Q07817); assay: Inhibition of 5-FAM-tagged Bid-BH3 peptide binding to Bcl-XL (unknown origin) by fluorescence polarization assay; details: for pKi: read-out: Ki
Procedure, shortened: (§2)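 Competitive fluorescence polarization in which compounds displace labelled Bid-BH3 peptide from the Bcl-2 family protein, read as a fall in mP. IC50 taken from mP versus concentration. Ki calculated from IC50, Kd, and the peptide and protein concentrations.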

Jurkat [2] = assay: Antiproliferative activity against human Jurkat cells assessed as reduction in cell growth incubated for 48 hrs by MTT assay; type: functional, cell-based; procedure, shortened: as §1
[3] = biological target: T1, Apoptosis regulator Bcl-2; assay: Potency index, ratio of Ki for WL276 to Ki for test compound for inhibition of 5-FAM-tagged Bid-BH3 peptide binding to Bcl2 (unknown origin) by fluorescence polarization assay
[4] = biological target: T1, Apoptosis regulator Bcl-2; assay: Potency index, ratio of Ki for UMI77 to Ki for test compound for inhibition of 5-FAM-tagged Bid-BH3 peptide binding to Bcl2 (unknown origin) by fluorescence polarization assay
[5] = biological target: Induced myeloid leukemia cell differentiation protein Mcl-1 (Homo sapiens, UniProt Q07820); assay: Inhibition of 5-FAM-tagged Bid-BH3 peptide binding to Mcl1 (unknown origin) by fluorescence polarization assay; procedure, shortened: as §2
Jurkat [6] = assay: Induction of apoptosis in human Jurkat cells assessed as late apoptotic cells level at 20 uM incubated for 48 hrs by annexin-V/FITC and propidium iodide staining based flow cytometry (reference value: 6.29%); type: functional
Jurkat [7] = assay: Induction of apoptosis in human Jurkat cells assessed as early apoptotic cells level at 40 uM incubated for 48 hrs by annexin-V/FITC and propidium iodide staining based flow cytometry (reference value: 7.02%); type: functional
Jurkat [8] = assay: Induction of apoptosis in human Jurkat cells assessed as viable cells level at 40 uM incubated for 48 hrs by annexin-V/FITC and propidium iodide staining based flow cytometry (reference value: 86.5%); type: functional
Jurkat [9] = assay: Induction of apoptosis in human Jurkat cells assessed as early apoptotic cells level at 20 uM incubated for 48 hrs by annexin-V/FITC and propidium iodide staining based flow cytometry (reference value: 7.02%); type: functional
Jurkat [10] = assay: Induction of apoptosis in human Jurkat cells assessed as necrotic cells level at 20 uM incubated for 48 hrs by annexin-V/FITC and propidium iodide staining based flow cytometry (reference value: 6.29%); type: functional
Jurkat [11] = assay: Induction of apoptosis in human Jurkat cells assessed as viable cells level at 20 uM incubated for 48 hrs by annexin-V/FITC and propidium iodide staining based flow cytometry (reference value: 86.5%); type: functional
Jurkat [12] = assay: Induction of apoptosis in human Jurkat cells assessed as late apoptotic cells level at 40 uM incubated for 48 hrs by annexin-V/FITC and propidium iodide staining based flow cytometry (reference value: 6.29%); type: functional
Jurkat [13] = assay: Induction of apoptosis in human Jurkat cells assessed as necrotic cells level at 40 uM incubated for 48 hrs by annexin-V/FITC and propidium iodide staining based flow cytometry (reference value: 6.29%); type: functional
[14] = biological target: T1, Apoptosis regulator Bcl-2; assay: Inhibition of 5-FAM-tagged Bid-BH3 peptide binding to Bcl2 (unknown origin) at 100 uM by fluorescence polarization assay relative to untreated control
Jurkat [15] = assay: Potency index, ratio of IC50 for WL276 to IC50 for test compound for antiproliferative activity against human Jurkat cells assessed as reduction in cell growth incubated for 48 hrs by MTT assay; type: functional
Jurkat [16] = assay: Induction of apoptosis in human Jurkat cells incubated for 48 hrs by annexin-V/FITC and propidium iodide staining based flow cytometry; type: functional, cell-based

T1 sequence (P10415 whole entry): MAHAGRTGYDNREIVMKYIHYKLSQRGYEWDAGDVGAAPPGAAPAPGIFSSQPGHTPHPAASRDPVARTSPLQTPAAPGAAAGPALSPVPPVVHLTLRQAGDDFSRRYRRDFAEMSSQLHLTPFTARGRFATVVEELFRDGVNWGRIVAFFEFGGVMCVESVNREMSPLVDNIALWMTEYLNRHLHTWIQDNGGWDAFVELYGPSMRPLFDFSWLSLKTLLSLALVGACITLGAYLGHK
Sequence of Induced myeloid leukemia cell differentiation protein Mcl-1 (Q07820 whole entry): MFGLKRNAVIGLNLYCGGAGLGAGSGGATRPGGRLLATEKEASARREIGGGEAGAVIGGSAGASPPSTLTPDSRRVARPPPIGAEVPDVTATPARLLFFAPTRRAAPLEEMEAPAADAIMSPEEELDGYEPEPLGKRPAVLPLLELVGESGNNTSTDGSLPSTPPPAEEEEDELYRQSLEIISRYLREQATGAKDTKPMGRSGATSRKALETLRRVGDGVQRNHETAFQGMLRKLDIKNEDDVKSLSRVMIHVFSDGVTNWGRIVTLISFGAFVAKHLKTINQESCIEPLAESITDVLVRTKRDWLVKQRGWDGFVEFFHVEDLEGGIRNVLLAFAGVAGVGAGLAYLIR
Sequence of Bcl-2-like protein 1 (Q07817 whole entry): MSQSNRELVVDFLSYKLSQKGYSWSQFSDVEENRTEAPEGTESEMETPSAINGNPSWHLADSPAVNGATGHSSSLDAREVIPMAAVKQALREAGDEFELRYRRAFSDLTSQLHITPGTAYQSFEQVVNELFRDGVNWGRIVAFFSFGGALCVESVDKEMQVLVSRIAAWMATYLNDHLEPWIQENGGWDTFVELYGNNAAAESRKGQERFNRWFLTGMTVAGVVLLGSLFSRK

Row | Compound | pIC50 (K562) | pIC50 (PC-3) | pKi [1] | Ki (Bcl-2-like protein 1) | pIC50 (Jurkat [2]) | Ratio Ki [3] | Ratio Ki [4] | pKi [5] | other results
1 | COc1ccc2c(c1)c(CC(=O)N[C@@H](Cc1ccc(OCc3cccc(C#N)c3)cc1)C(=O)NS(=O)(=O)c1ccc(Cl)c([N+](=O)[O-])c1)c(C)n2C(=O)c1ccc(Cl)cc1 | 4.29 | 4.42 | 6.36 | Not Active | 4.26 | 2 to 3 | 5 to 6 | 6.32 | 
2 | COc1ccc2c(c1)c(CC(=O)N[C@@H](Cc1ccc(OCc3cccc(C)c3)cc1)C(=O)NS(=O)(=O)c1ccc(Cl)c([N+](=O)[O-])c1)c(C)n2C(=O)c1ccc(Cl)cc1 | 4.41 | 4.54 | 6.37 | Not Active | 4.52 | 2 to 3 | 5 to 6 | 6.31 | 
3 | COc1ccc2c(c1)c(CC(=O)N[C@@H](Cc1ccc(OCc3ccccc3Br)cc1)C(=O)NS(=O)(=O)c1ccc(Cl)c([N+](=O)[O-])c1)c(C)n2C(=O)c1ccc(Cl)cc1 | 4.38 | 4.44 | 6.35 | Not Active | 4.47 | 2 to 3 | 5 to 6 | 6.28 | 
4 | COc1ccc2c(c1)c(CC(=O)N[C@@H](Cc1ccc(OCc3ccc4ccccc4c3)cc1)C(=O)NS(=O)(=O)c1ccc(Cl)c([N+](=O)[O-])c1)c(C)n2C(=O)c1ccc(Cl)cc1 |  |  | 6.25 |  |  | 2 to 3 | 5 to 6 |  | 
5 | COc1ccc2c(c1)c(CC(=O)NCC(=O)NS(=O)(=O)c1ccc(Cl)c([N+](=O)[O-])c1)c(C)n2C(=O)c1ccc(Cl)cc1 |  |  |  |  |  |  |  |  | Ki [1]: Not Active; inhibition [14]: 94%

More lines, main results first:

Row | pIC50 (K562) | pIC50 (PC-3) | pKi [1] | Ki (Bcl-2-like protein 1) | pIC50 (Jurkat [2]) | Ratio Ki [3] | Ratio Ki [4] | pKi [5] | Compound | other results
6 | 4.31 | 4.41 | 6.33 | Not Active | 4.08 | 2 to 3 | 5 to 6 | 6.28 | COc1ccc2c(c1)c(CC(=O)N[C@@H](Cc1ccc(OCc3ccc(C#N)cc3)cc1)C(=O)NS(=O)(=O)c1ccc(Cl)c([N+](=O)[O-])c1)c(C)n2C(=O)c1ccc(Cl)cc1 | 
7 | 4.37 |  | 5.82 |  | 4.50 |  |  | 5.96 | Cc1ccc(S(=O)(=O)NC(=O)[C@H](Cc2ccccc2)N2C(=O)/C(=C/c3ccc(-c4ccccc4)cc3)SC2=S)cc1 | Activity (Jurkat [6]): 13.6%; Activity (Jurkat [7]): 17.4%; Activity (Jurkat [8]): 65.5%; Activity (Jurkat [9]): 15.5%; Activity (Jurkat [10]): 0.22%; pKi (Bcl-2-like protein 1): 5.89; Activity (Jurkat [11]): 70.7%; Activity (Jurkat [12]): 16.8%; Activity (Jurkat [13]): 0.3%
8 |  |  | 5.54 |  |  |  |  | 6.74 | O=C(O)CSc1cc(NS(=O)(=O)c2ccc(Br)cc2)c2ccccc2c1O | pKi (Bcl-2-like protein 1): 5.11
9 |  |  | 6.20 |  |  | 2 to 3 | 5 to 6 |  | COc1ccc2c(c1)c(CC(=O)N[C@@H](Cc1ccc(OCc3ccc([N+](=O)[O-])cc3)cc1)C(=O)NS(=O)(=O)c1ccc(Br)cc1)c(C)n2C(=O)c1ccc(Cl)cc1 | 
10 | 4.44 | 4.50 | 6.32 |  | 4.44 | 2 to 3 | 5 to 6 |  | COc1cccc(COc2ccc(C[C@H](NC(=O)Cc3c(C)n(C(=O)c4ccc(Cl)cc4)c4ccc(OC)cc34)C(=O)NS(=O)(=O)c3ccc(Cl)c([N+](=O)[O-])c3)cc2)c1 | 
11 | 4.44 | 4.59 | 6.36 | Not Active | 4.61 | 2 to 3 | 5 to 6 | 6.36 | COc1ccc2c(c1)c(CC(=O)N[C@@H](Cc1ccc(OCc3ccc(Br)cc3)cc1)C(=O)NS(=O)(=O)c1ccc(Cl)c([N+](=O)[O-])c1)c(C)n2C(=O)c1ccc(Cl)cc1 | Activity (Jurkat [6]): 21.3%; Activity (Jurkat [7]): 27.5%; Activity (Jurkat [8]): 42.3%; Activity (Jurkat [9]): 21.8%; Activity (Jurkat [10]): 0.51%; Ratio IC50 (Jurkat [15]): 2; Activity (Jurkat [11]): 56.3%; Activity (Jurkat [12]): 29.3%; Activity (Jurkat [13]): 0.81%; Activity (Jurkat [16]): Dose-dependent effect
